Data from article PMC2888972 (Molecular cancer therapeutics, 2009).

Columns and labels:
TA100 = assay: Bacterial mutation
[1] = animal models; cited from earlier work
Cyclin D1 = assay: Western blot, Cyclin D1; assay type: cell-based, human; conditions: SHetA2 treatment
How it was run: (§1)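 Lysis is in CytoBuster with protease inhibitor cocktail. 100 µg protein is resolved by SDS-PAGE and blotted to nitrocellulose. Blots are probed with mouse monoclonals (Cyclin D1, PARP-1, Caspase 3), then HRP secondary with luminol detection. Stripped blots are reprobed for β-actin or GAPDH as loading control. Solvent-only DMSO cultures serve as control.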

five bacterial strains = assay: Bacterial mutation
786-O cancer = assay: Growth inhibition assay; assay type: cell-based, human; conditions: 48 h, 1 to 12.5 µmol/L
How it was run: (§2)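 Stock is 0.01 mol/L in DMSO, kept at −20°C under subdued light. Cells get 1–12.5 µmol/L or equal-volume DMSO, in triplicate, for 48 h. Growth index is mean treated OD over mean control OD, plotted against concentration. Maximal inhibition comes by nonlinear regression from plots of 2–3 independent experiments.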

TA98 = assay: Bacterial mutation
Caki-1 cancer [2] = assay: Cell cycle analysis; assay type: cell-based, human; conditions: 10 µmol/L, 24 h
TA1535 = assay: Bacterial mutation
HK-2 normal = assay: Growth inhibition assay; assay type: cell-based, human; conditions: 48 h
How it was run: as §2

[3] = tested on: RTC 91696 normal cultures; assay: Apoptosis assay; assay type: cell-based, human; conditions: maximum 72-hour treatment time and 12.5-µmol/L concentration
How it was run: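 Floating cells from the medium are pooled with trypsinised adherent cells, pelleted, and stained with Annexin-V-FITC and PI (Vybrant kit #3). Flow cytometry uses 488 nm excitation and 530/575 nm emission. Cultures are at passage 3, in MEMα with EGF 10 ng/mL, hydrocortisone 5 µg/mL, insulin/transferrin/selenous acid 6.35 µg/mL each, 10% FBS and pen/strep. The apoptotic-quadrant percentage comes from four replicate experiments.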

[4] = tested on: livers of SHetA2-treated mice; conditions: previous xenograft model; cited from earlier work
WP2 uvrA = assay: Bacterial mutation
TA1537 = assay: Bacterial mutation
Caki-1 cancer [5] = assay: Growth inhibition assay; assay type: cell-based, human
How it was run: as §2

mouse embryos = conditions: animal models; cited from earlier work
E-Cadherin mRNA = assay: Real-time rtPCR of E-Cadherin in Caki-1 cultures; assay type: cell-based, human
How it was run: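 RNA comes from frozen cell pellets (RNeasy). TaqMan real-time PCR for E-Cadherin and 18S is run in triplicate reactions. Expression is normalised to 18S by ΔΔCt and set relative to solvent-only control cultures at each dose or time point. Three independent experiments.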

normal HK-2 cell lines = assay: Cell cycle analysis; assay type: cell-based, human; conditions: 10 µmol/L, 24 h
[6] = tested on: NF-κB transcriptional activity; assay: NF-κB luciferase reporter assay in Caki-1; assay type: cell-based, human
PARP-1 and Caspase 3 = assay: Western blot, PARP-1 and Caspase 3 cleavage; assay type: cell-based, human; conditions: Caki-1 cultures, 10 µmol/L
How it was run: as §1

[7] = tested on: Caki-1 renal cancer xenografts; assay: Caki-1 renal cancer xenograft; conditions: for tumor-related deaths: 4 in untreated control group
RTC91696 normal = assay: Growth inhibition assay; assay type: cell-based, human; conditions: 48 h
Caki-1 cancer cell line = assay: Apoptosis assay; assay type: cell-based, human; conditions: 10 µmol/L SHetA2, Annexin-V-FITC/PI
[8] = tested on: A498 cancer cell line xenograft; assay: A498 xenograft model; assay type: in vivo; conditions: 20, 40, or 60 mg/kg/day; data not shown
[9] = 1.58 µg/plate (0.004 µmol/L), +S9
[10] = 1.58 µg/plate (0.004 µmol/L), −S9
[11] = 5.0 µg/plate (0.012 µmol/L), +S9
[12] = 15.8 µg/plate (0.039 µmol/L), +S9
[13] = 50 µg/plate (0.125 µmol/L), +S9
[14] = 158 µg/plate (0.393 µmol/L), +S9
[15] = 50 µg/plate (0.125 µmol/L), −S9
[16] = 158 µg/plate (0.393 µmol/L), −S9
[17] = 500 µg/plate (1.245 µmol/L), +S9
[18] = 500 µg/plate (1.245 µmol/L), −S9
[19] = 1581 µg/plate (3.937 µmol/L), +S9
[20] = 1581 µg/plate (3.937 µmol/L), −S9
[21] = 5000 µg/plate (12.452 µmol/L), +S9
[22] = 5000 µg/plate (12.452 µmol/L), −S9
[23] = Homo sapiens, read-out: potency (EC50, concentration needed to induce half maximal efficacy)

## CC1(C)CC(C)(C)c2cc(NC(=S)Nc3ccc([N+](=O)[O-])cc3)ccc2S1 [SHetA2]
TA100; [9]
  number of revertant colonies, Mean: 136
TA100; [10]
  number of revertant colonies, Mean: 136
TA100; [11]
  number of revertant colonies, Mean: 124
TA100; [12]
  number of revertant colonies, Mean: 171
[1]
  skin irritancy: did not induce skin irritancy or teratogenicity
Cyclin D1
  time to decreased expression of Cyclin D1: ≤ 1 h
Five bacterial strains; preincubation with S9 microsomal fractions
  mutagenicity of metabolites (number of revertant colonies): no effect on the number of revertant colonies
Five bacterial strains; without S9
  mutagenicity (increase in revertant colony counts): neither SHetA2 nor SHetA3 induced substantial increases in the revertant colony counts
786-O cancer
  efficacy (maximum growth inhibition observed): 72.00% ± 5.06%
TA98; [9]
  number of revertant colonies, Mean: 48
TA98; [10]
  number of revertant colonies, Mean: 16
TA98; [11]
  number of revertant colonies, Mean: 45
TA98; [12]
  number of revertant colonies, Mean: 52
TA98; [13]
  number of revertant colonies, Mean: 49
TA98; [14]
  number of revertant colonies, Mean: 12
Caki-1 cancer [2]
  percentages of cells in the G0-G1 phase of the cell cycle: increased the percentages of cells in the G0-G1 phase
TA1535; [13]
  number of revertant colonies, Mean: 15
TA1535; [15]
  number of revertant colonies, Mean: 19
TA1535; [14]
  number of revertant colonies, Mean: 20
TA1535; [16]
  number of revertant colonies, Mean: 26
TA1535; [17]
  number of revertant colonies, Mean: 22
TA1535; [18]
  number of revertant colonies, Mean: 18
TA1535; [19]
  number of revertant colonies, Mean: 19
TA1535; [20]
  number of revertant colonies, Mean: 21
TA1535; [21]
  number of revertant colonies, Mean: 22
TA1535; [22]
  number of revertant colonies, Mean: 16
HK-2 normal; HK-2 normal, 1 to 12.5 µmol/L
  efficacy (maximum growth inhibition observed): 51.02% ± 7.07%
HK-2 normal; [23]
  EC50: 4.5 ± 0.28 µM
[3]
  induction of apoptosis in normal cells: did not induce apoptosis
[4]
  liver damage (necrosis, fatty changes, inflammation in portal tracts): no liver damage
WP2 uvrA; [13]
  number of revertant colonies, Mean: 27
WP2 uvrA; [15]
  number of revertant colonies, Mean: 17
WP2 uvrA; [14]
  number of revertant colonies, Mean: 18
WP2 uvrA; [16]
  number of revertant colonies, Mean: 14
WP2 uvrA; [17]
  number of revertant colonies, Mean: 22
WP2 uvrA; [18]
  number of revertant colonies, Mean: 18
WP2 uvrA; [19]
  number of revertant colonies, Mean: 17
WP2 uvrA; [20]
  number of revertant colonies, Mean: 10
WP2 uvrA; [21]
  number of revertant colonies, Mean: 13
WP2 uvrA; [22]
  number of revertant colonies, Mean: 12
TA1537; [9]
  number of revertant colonies, Mean: 23
TA1537; [10]
  number of revertant colonies, Mean: 9
TA1537; [11]
  number of revertant colonies, Mean: 21
TA1537; [12]
  number of revertant colonies, Mean: 21
Caki-1 cancer [5]; Caki-1 cancer, 48 h, 1 to 12.5 µmol/L
  efficacy (maximum growth inhibition observed): 84.40% ± 3.86%
Caki-1 cancer [5]; Homo sapiens, CAKI-1, 48 h, read-out: potency (EC50, concentration needed to induce half maximal efficacy)
  EC50: 4.93 ± 0.22 µM
Mouse embryos
  teratogenicity: did not induce skin irritancy or teratogenicity
E-Cadherin mRNA
  time to upregulation of E-Cadherin mRNA: ≤ 1 h
E-Cadherin mRNA; 4 hours of treatment
  induction of E-Cadherin steady-state mRNA: 20 fold
E-Cadherin mRNA; 24 hours of treatment
  induction of E-Cadherin steady-state mRNA: 60 fold
Normal HK-2 cell lines
  percentages of cells in the G0-G1 phase of the cell cycle: increased the percentages of cells in the G0-G1 phase
[6]; 10 µmol/L SHetA2
  time to inhibition of NF-κB activity: ≤ 30 min
[6]; 10 µmol/L SHetA2, 20 ng/mL TNFα, 4 or 8 h
  tumor necrosis factor α induced NF-κB transcriptional activity: significantly inhibited
PARP-1 and Caspase 3
  time to cleavage of PARP-1 and Caspase 3: ≤ 16 h
[7]; 20 mg/kg/day oral
  tumor-related deaths: 3
[7]; 40 mg/kg/day oral
  tumor-related deaths: 6
[7]; 60 mg/kg/day oral for 30 days, day 34 (23rd day of treatment)
  maximal growth inhibition of xenograft tumors: 36%
[7]; 60 mg/kg/day oral
  tumor-related deaths: 6
[7]; 20, 40, 60 mg/kg/day oral for 30 days
  body weight of the animals compared with the control group: None of the treatment concentrations altered the body weight
[7]; 20 and 40 mg/kg/day oral for 30 days
  reduction of xenograft tumor sizes: not statistically significant
RTC91696 normal; [23]
  EC50: 4.57 ± 0.49 µM
RTC91696 normal; RTC91696 normal, 1 to 12.5 µmol/L, single experiments
  efficacy (maximum growth inhibition observed): 36.84% ± 6.80%
Caki-1 cancer cell line
  percentage of cells in the quadrant corresponding to apoptosis: increased the percentage of Caki-1 cancer cells
[8]
  sensitivity of A498 xenograft: did not exhibit significant sensitivity
